≈ marks a conversion by molar mass, not a printed value.
What follows are compounds tested on Staphylococcus aureus (assay: Antibacterial activity against methicillin-resistant Staphylococcus aureus 10-1 after 18 hrs by two fold serial dilution method). Settings: 10-1, 18 h.
Type: functional
How it was run: (§1)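 Agar two-fold serial dilution in melted Mueller-Hinton agar, 128 to 0.008 μg/mL. Plates inoculated with 10⁴ cfu, incubated 35 °C for 18 h. MIC taken as lowest concentration giving no visible growth on the plate.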

Row | Structure (SMILES) | MIC [µg/mL]
1 | O=C(O)c1cn(C2CC2)c2cc(N3CCNCC3)c(F)cc2c1=O [CIPROFLOXACIN] | > 128

Each compound was assayed on Staphylococcus aureus (assay: Antibacterial activity against methicillin-resistant Staphylococcus aureus 10-2 infected KM mouse systemic infection model assessed as decrease in mouse mortality administered orally twice after 1 and 4 hrs post infection measured up to 7 days). Settings: 10-2, po.
Type: functional
How it was run: (§2)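 Strains grown on MH agar at 35 °C for 18 h, suspended in gastric mucin. Male KM mice (19–21 g), groups of 10, infected intraperitoneally with 0.5 mL at 5–10× MLD. Four oral dose levels per drug at 1 and 4 h post infection. Mortality followed 7 days; ED50 with 95% confidence limits by Bliss method.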

Row | Structure (SMILES) | ED50 [mg/kg]
2 | O=C(O)c1cn(C2CC2)c2cc(N3CCNCC3)c(F)cc2c1=O [CIPROFLOXACIN] | 15.9

The compounds below were run on Klebsiella pneumoniae (assay: Antibacterial activity against Klebsiella pneumoniae 10-3 after 18 hrs by two fold serial dilution method). Settings: 10-3, 18 h.
Type: functional
How it was run: (§3)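 Agar two-fold serial dilution in melted Mueller-Hinton agar, final concentrations 128 down to 0.008 μg/mL. Plates inoculated with 10⁴ cfu and incubated at 35 °C for 18 h. MIC taken as the lowest concentration giving no visible growth on the plate.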

Row | Structure (SMILES) | MIC [µg/mL]
3 | O=C(O)c1cn(C2CC2)c2cc(N3CCNCC3)c(F)cc2c1=O [CIPROFLOXACIN] | 0.25 (≈ 0.754 µM)

Each compound was assayed on Staphylococcus aureus (assay: Antibacterial activity against methicillin-resistant Staphylococcus aureus 10-3 after 18 hrs by two fold serial dilution method). Settings: 10-3, 18 h.
Type: functional
How it was run: as §1

Row | Structure (SMILES) | MIC [µg/mL]
4 | O=C(O)c1cn(C2CC2)c2cc(N3CCNCC3)c(F)cc2c1=O [CIPROFLOXACIN] | > 128

These compounds were tested on Escherichia coli (assay: Antibacterial activity against Escherichia coli 10-2 infected KM mouse systemic infection model assessed as decrease in mouse mortality administered orally twice after 1 and 4 hrs post infection measured up to 7 days). Settings: 10-2, po.
Type: functional
How it was run: as §2

Row | Structure (SMILES) | ED50 [mg/kg]
5 | O=C(O)c1cn(C2CC2)c2cc(N3CCNCC3)c(F)cc2c1=O [CIPROFLOXACIN] | 4

These compounds were tested on Staphylococcus epidermidis (assay: Antibacterial activity against methicillin-sensitive Staphylococcus epidermidis 10-1 after 18 hrs by two fold serial dilution method). Settings: 10-1, 18 h.
Type: functional
How it was run: as §3

Row | Structure (SMILES) | MIC [µg/mL]
6 | O=C(O)c1cn(C2CC2)c2cc(N3CCNCC3)c(F)cc2c1=O [CIPROFLOXACIN] | 8 (≈ 24.1 µM)

What follows are compounds tested on Staphylococcus aureus (assay: Antibacterial activity against methicillin-sensitive Staphylococcus aureus 10-3 after 18 hrs by two fold serial dilution method). Settings: 10-3, 18 h.
Type: functional
How it was run: as §3

Row | Structure (SMILES) | MIC [µg/mL]
7 | O=C(O)c1cn(C2CC2)c2cc(N3CCNCC3)c(F)cc2c1=O [CIPROFLOXACIN] | 0.06 (≈ 0.181 µM)

Each compound was assayed on Pseudomonas aeruginosa (assay: Antibacterial activity against Pseudomonas aeruginosa 10-1 infected KM mouse systemic infection model assessed as decrease in mouse mortality administered orally twice after 1 and 4 hrs post infection measured up to 7 days). Settings: 10-1, po.
Type: functional
How it was run: as §2

Row | Structure (SMILES) | ED50 [mg/kg]
8 | O=C(O)c1cn(C2CC2)c2cc(N3CCNCC3)c(F)cc2c1=O [CIPROFLOXACIN] | 111

The compounds below were run on Klebsiella pneumoniae (assay: Antibacterial activity against Klebsiella pneumoniae 10-1 after 18 hrs by two fold serial dilution method). Settings: 10-1, 18 h.
Type: functional
How it was run: as §3

Row | Structure (SMILES) | MIC [µg/mL]
9 | O=C(O)c1cn(C2CC2)c2cc(N3CCNCC3)c(F)cc2c1=O [CIPROFLOXACIN] | 0.06 (≈ 0.181 µM)

Each compound was assayed on Escherichia coli (assay: Antibacterial activity against Escherichia coli 09-3 after 18 hrs by two fold serial dilution method). Settings: 09-3, 18 h.
Type: functional
How it was run: as §3

Row | Structure (SMILES) | MIC [µg/mL]
10 | O=C(O)c1cn(C2CC2)c2cc(N3CCNCC3)c(F)cc2c1=O [CIPROFLOXACIN] | 64 (≈ 193 µM)

These compounds were tested on Staphylococcus epidermidis (assay: Antibacterial activity against methicillin-resistant Staphylococcus epidermidis 10-4 infected KM mouse systemic infection model assessed as decrease in mouse mortality administered orally twice after 1 and 4 hrs post infection measured up to 7 days). Settings: 10-4, po.
Type: functional
How it was run: as §2

Row | Structure (SMILES) | ED50 [mg/kg]
11 | O=C(O)c1cn(C2CC2)c2cc(N3CCNCC3)c(F)cc2c1=O [CIPROFLOXACIN] | 24.5

The compounds below were run on Klebsiella pneumoniae (assay: Antibacterial activity against Klebsiella pneumoniae 09-2 after 18 hrs by two fold serial dilution method). Settings: 09-2, 18 h.
Type: functional
How it was run: as §3

Row | Structure (SMILES) | MIC [µg/mL]
12 | O=C(O)c1cn(C2CC2)c2cc(N3CCNCC3)c(F)cc2c1=O [CIPROFLOXACIN] | 32 (≈ 96.6 µM)

What follows are compounds tested on Enterococcus faecalis (assay: Antibacterial activity against Enterococcus faecalis 09-2 after 18 hrs by two fold serial dilution method). Settings: 09-2, 18 h.
Type: functional
How it was run: as §3

Row | Structure (SMILES) | MIC [µg/mL]
13 | O=C(O)c1cn(C2CC2)c2cc(N3CCNCC3)c(F)cc2c1=O [CIPROFLOXACIN] | 64 (≈ 193 µM)

The compounds below were run on Staphylococcus aureus (assay: Antibacterial activity against methicillin-sensitive Staphylococcus aureus 10-4 after 18 hrs by two fold serial dilution method). Settings: 10-4, 18 h.
Type: functional
How it was run: as §3

Row | Structure (SMILES) | MIC [µg/mL]
14 | O=C(O)c1cn(C2CC2)c2cc(N3CCNCC3)c(F)cc2c1=O [CIPROFLOXACIN] | 0.06 (≈ 0.181 µM)

The compounds below were run on Enterococcus faecium (assay: Antibacterial activity against Enterococcus faecium 09-3 after 18 hrs by two fold serial dilution method). Settings: 09-3, 18 h.
Type: functional
How it was run: as §3

Row | Structure (SMILES) | MIC [µg/mL]
15 | O=C(O)c1cn(C2CC2)c2cc(N3CCNCC3)c(F)cc2c1=O [CIPROFLOXACIN] | 128 (≈ 386 µM)

The compounds below were run on Staphylococcus epidermidis (assay: Antibacterial activity against methicillin-resistant Staphylococcus epidermidis 10-2 after 18 hrs by two fold serial dilution method). Settings: 10-2, 18 h.
Type: functional
How it was run: as §1

Row | Structure (SMILES) | MIC [µg/mL]
16 | O=C(O)c1cn(C2CC2)c2cc(N3CCNCC3)c(F)cc2c1=O [CIPROFLOXACIN] | 8 (≈ 24.1 µM)

These compounds were tested on Enterococcus faecalis (assay: Antibacterial activity against Enterococcus faecalis 09-1 after 18 hrs by two fold serial dilution method). Settings: 09-1, 18 h.
Type: functional
How it was run: as §3

Row | Structure (SMILES) | MIC [µg/mL]
17 | O=C(O)c1cn(C2CC2)c2cc(N3CCNCC3)c(F)cc2c1=O [CIPROFLOXACIN] | 64 (≈ 193 µM)

Reference: ChEMBL document CHEMBL1926550, “Synthesis and antibacterial activity of naphthyridone derivatives containing mono/difluoro-methyloxime pyrrolidine scaffolds” (2012)
